The target of test [1] is T1, Free fatty acid receptor 1 (Homo sapiens, UniProt O14842). In words: Partial agonist activity at human GPR40 expressed in CHO cells measured over 20 secs interval by luminometric analysis in presence of 0.01% human serum albumin. The format is cell-based. An outline of the steps: (§1)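 Aequorin chemiluminescence read-out of calcium flux in a CHO line stably transfected with human GPR40, giving EC50. Run in buffer containing 0.01% human serum albumin, or in 100% human serum to test activity with plasma proteins present.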
T1 sequence (O14842 whole entry): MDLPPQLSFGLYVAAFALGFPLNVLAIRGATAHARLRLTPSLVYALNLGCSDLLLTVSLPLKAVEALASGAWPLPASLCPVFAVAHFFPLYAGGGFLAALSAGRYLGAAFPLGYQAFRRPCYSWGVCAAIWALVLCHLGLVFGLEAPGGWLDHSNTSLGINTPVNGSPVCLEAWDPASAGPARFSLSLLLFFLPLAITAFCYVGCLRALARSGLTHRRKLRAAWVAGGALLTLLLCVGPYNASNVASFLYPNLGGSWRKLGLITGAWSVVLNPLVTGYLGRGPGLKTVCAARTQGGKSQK

Test [2] concerns the target T1, Free fatty acid receptor 1. Description: Partial agonist activity at human GPR40 expressed in CHO cells measured over 20 secs interval by luminometric analysis in presence of 100% human serum. The format is cell-based. An outline of the steps: as §1
The target of test [3] is T1, Free fatty acid receptor 1. In words: Potency index , ratio of EC50 for AMG837 to EC50 for test compound for partial agonist activity at human GPR40 expressed in CHO cells measured over 20 secs interval by luminometric analysis in presence of 0.01% human serum albumin. It is filed as cell-based.
Test [4] concerns Mus musculus. In words: Reduction of blood glucose AUC in human islet transplanted nude chimeric mouse at 100 ug/kg administered 1 hr prior to glucose challenge by OGTT. It is filed as functional, organism-based. An outline of the steps:
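Nude mice had their endogenous pancreatic β-cells ablated with streptozotocin and were rescued to euglycemia by human islets transplanted under the kidney capsule. Compound was dosed before a glucose challenge, and the glucose AUC was determined.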

The target of test [5] is T1, Free fatty acid receptor 1. In words: Partial agonist activity at human GPR40 expressed in CHO cells measured over 20 secs interval by luminometric analysis. The format is cell-based.
In test [6] the test system is Pancreatic islet. Description: Induction of insulin release in human pancreatic islets. It is filed as functional.

The structures appear in SMILES notation. Calls of active or inactive are those of the source. No cut-off for these calls is given here.

By EC50 is commonly meant the concentration that produces a half-maximal response. `Cn1ccnc1[C@@H](CC(=O)O)c1ccc(OCc2cccc(-c3ccccc3Cl)c2)cc1`: the 50% effective concentration (EC50) in test [1] came to 43 nM; in test [2] it was 56000 nM. In addition, the Ratio EC50 in test [3] was determined as 2.

Turning to `CC[C@H](C)[C@H](NC(=O)[C@H](Cc1ccccc1)NC(=O)[C@H](CCC(=O)O)NC(=O)[C@H](CCCCN)NC(=O)[C@H](C)NC(=O)[C@H](C)NC(=O)[C@H](CCC(=O)O)NC(=O)CNC(=O)[C@H](CCC(=O)O)NC(=O)[C@H](CC(C)C)NC(=O)[C@H](Cc1ccc(O)cc1)NC(=O)[C@H](CO)NC(=O)[C@H](CO)NC(=O)[C@@H](NC(=O)[C@H](CC(=O)O)NC(=O)[C@H](CO)NC(=O)[C@@H](NC(=O)[C@H](Cc1ccccc1)NC(=O)[C@@H](NC(=O)CNC(=O)[C@H](CCC(=O)O)NC(=O)[C@H](C)NC(=O)[C@@H](N)Cc1cnc[nH]1)[C@@H](C)O)[C@@H](C)O)C(C)C)C(=O)N[C@@H](C)C(=O)N[C@@H](Cc1c[nH]c2ccccc12)C(=O)N[C@@H](CC(C)C)C(=O)N[C@H](C(=O)N[C@@H](CCCCN)C(=O)NCC(=O)N[C@@H](CCCNC(=N)N)C(=O)NCC(=O)O)C(C)C`, in test [4], the result was Active.

As to `Cc1cccc(C)c1-c1cccc(COc2ccc([C@H](CC(=O)O)c3nccn3C)cc2)c1`, the EC50 was 58 nM in test [1] and 29000 nM in test [2]. As for `COc1ccc(-c2cccc(COc3ccc([C@H](CC(=O)O)c4nccn4C)cc3)c2)cc1`, the EC50 in test [1] amounted to 440 nM. On the same count and under the same terms, to `Cn1ccnc1[C@@H](CC(=O)O)c1ccc(OCc2cccc(-c3ccccc3C#N)c2)cc1` belongs 690 nM.

`O=C(O)CC(c1ccccc1)c1ccc(OCc2cccc(-c3ccc(C(F)(F)F)cc3)c2)cc1` (racemic) came in with an EC50 in test [5] of 330 nM. As to `Cn1ccnc1[C@@H](CC(=O)O)c1ccc(OCc2cccc(-c3ccccc3OC(F)(F)F)c2)cc1`, the values for the EC50 in test [1] and in test [2] were 112 nM and 61000 nM, respectively.

In turn, `O=C(O)CC(c1ccc(OCc2cccc(-c3ccc(C(F)(F)F)cc3)c2)cc1)c1ccccn1` (racemic) returned an EC50 in test [5] of 330 nM.

For the compound `Cc1ccccc1-c1cccc(COc2ccc([C@H](CC(=O)O)c3nccn3C)cc2)c1`, the EC50 was found to be 43 nM in test [1] and 89000 nM in test [2]. Further, the Ratio EC50 in test [3] was 2. For `Cc1ccc(F)cc1-c1cccc(COc2ccc([C@H](CC(=O)O)c3nccn3C)cc2)c1`, the figures for the EC50 in test [1] and in test [2] were 36 nM and 42000 nM, respectively. For `CCc1ccccc1-c1cccc(COc2ccc([C@H](CC(=O)O)c3nccn3C)cc2)c1`, in that order: 48 nM and 65000 nM.

Take `O=C(O)CC(c1ccncc1)c1ccc(OCc2cccc(-c3ccc(C(F)(F)F)cc3)c2)cc1` (racemic): in test [5], the EC50 is 190 nM.

`Cn1ccnc1[C@@H](CC(=O)O)c1ccc(OCc2cccc(-c3ccc(Cl)cc3Cl)c2)cc1`: the results for the EC50 in test [1] and in test [2] were 69 nM and 30000 nM, respectively.

With `Cc1cc(Cl)ccc1-c1cc(COc2ccc([C@H](CC(=O)O)c3nccn3C)cc2)ccc1C`, the EC50 in test [1] worked out at 97 nM; in test [2] it was 9800 nM. Regarding `COc1ccccc1-c1cccc(COc2ccc([C@H](CC(=O)O)c3nccn3C)cc2)c1`, in test [1], the EC50 came to 410 nM. Regarding `Cc1c(Cl)cccc1-c1cccc(COc2ccc([C@H](CC(=O)O)c3nccn3C)cc2)c1`, the results for the EC50 in test [1] and in test [2] were 61 nM and 22000 nM, respectively.

Compound `O=C(O)CC(c1ccc(OCc2cccc(-c3ccc(C(F)(F)F)cc3)c2)cc1)c1cccnc1` (racemic) displayed an EC50 in test [5] of 400 nM. `CC#C[C@@H](CC(=O)O)c1ccc(OCc2cccc(-c3ccc(C(F)(F)F)cc3)c2)cc1`: in test [6], the result was Active. Regarding `Cc1cc(Cl)ccc1-c1cccc(COc2ccc([C@H](CC(=O)O)c3nccn3C)cc2)c1C`, the EC50 turned out to be 240 nM in test [1] and 23000 nM in test [2]. Consider `Cn1ccnc1C(CC(=O)O)c1ccc(OCc2cccc(-c3ccc(C(F)(F)F)cc3)c2)cc1` (racemic), for which the half-maximal effective concentration (EC50) in test [5] worked out at 130 nM. Regarding `Cc1cc(F)ccc1-c1cccc(COc2ccc([C@H](CC(=O)O)c3nccn3C)cc2)c1`, the EC50 in test [1] was found to be 59 nM; in test [2], 21000 nM. Regarding `COc1cccc(-c2cccc(COc3ccc([C@H](CC(=O)O)c4nccn4C)cc3)c2)c1`, the EC50 in test [1] was 750 nM.

In test [5], `O=C(O)CC(c1ccc(OCc2cccc(-c3ccc(C(F)(F)F)cc3)c2)cc1)c1cccs1` (racemic) registered an EC50 of 190 nM. In test [5], `O=C(O)CC(c1ccc(OCc2cccc(-c3ccc(C(F)(F)F)cc3)c2)cc1)c1nccs1` (racemic) yielded an EC50 of 120 nM.

On to `Cn1ccnc1[C@@H](CC(=O)O)c1ccc(OCc2cccc(-c3ccccc3S(C)(=O)=O)c2)cc1`, for which the EC50 in test [1] was determined as 23000 nM.

For the origin of these results see ChEMBL document CHEMBL3751835, “Discovery of the imidazole-derived GPR40 agonist AM-3189” (Bioorg Med Chem Lett, 2016).
